One may read the inhibition in vivo as the relative decrease from the control value, in per cent. The IC50 is the concentration at which inhibition is half-maximal. High values mean weaker potency in that assay, low ones greater potency in that assay.

This is an account of results in ChEMBL document CHEMBL2417528, “Synthesis and anticancer activity evaluation of a series of [1,2,4]triazolo[1,5-a]pyridinylpyridines in vitro and in vivo” (Eur J Med Chem, 2013).

The source made the active and inactive calls. The rule behind the calls is not given here.

Series [1] has as its system Mus musculus. Briefly: Toxicity in mouse S180 cells xenografted mouse assessed as change on body weight at 5 mg/kg, po qd for 10 days. The series is classed as organism-based, CCRF S-180. On the set-up: dose 5 mg/kg, route oral. Particulars: in vivo, 240 h. The gist of the method: (§1)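 S-180 tumor-bearing mice (6 per group) dosed orally once daily for 10 days at 1 or 5 mg/kg in DMSO/PEG400/5% glucose (10:60:30), with a vehicle solvent group. Body weights recorded daily. Animals sacrificed on Day 11.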

The subject of series [2] is Mus musculus. Put plainly: Toxicity in mouse S180 cells xenografted mouse assessed as change on body weight at 1 mg/kg, po qd for 10 days. On the set-up: dose 1 mg/kg, route oral. The series is classed as organism-based, CCRF S-180. Particulars: in vivo, 240 h. The method in brief: as §1
The subject of series [3] is Mus musculus. Put plainly: Toxicity in mouse S180 cells xenografted mouse assessed as mortality at 20 mg/kg, po. In kind it is organism-based, CCRF S-180. On the set-up: dose 20 mg/kg, route oral. Conditions: in vivo.
For series [4], the system named is CCRF S-180. Briefly: Antitumor activity against mouse S180 cells xenografted in mouse assessed as inhibition of tumor growth at 5 mg/kg, po qd for 10 days relative to control. In kind it is functional. Particulars: CCRF S-180, 240 h. The gist of the method: (§2)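 Mice bearing sarcoma S-180 randomized into three groups of 6. Compound in DMSO/PEG400/5% glucose (10:60:30) given orally once daily for 10 days at 1 or 5 mg/kg. The solvent group received the same volume of vehicle. Mice sacrificed on Day 11, tumors weighed, and tumor-weight inhibitory ratio calculated versus the solvent group.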

Series [5] relates to CCRF S-180. Put plainly: Antitumor activity against mouse S180 cells xenografted in mouse assessed as inhibition of tumor growth at 1 mg/kg, po qd for 10 days relative to control. The series is classed as functional. Particulars: CCRF S-180, 240 h. The gist of the method:
as §2

In series [6] the test system is HCT-116. Put plainly: Inhibition of PI3K in human HCT116 cells assessed as reduction of AKT phosphorylation at Ser473 at 10 uM after 1 hr by Western blot analysis. The series is classed as cell-based. The method in brief: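 HCT-116 cells seeded at 1 × 10⁶ per well in DMEM with 10% FBS and grown 16 h at 37 °C. Treated 1 h at 37 °C at […] or with DMSO. Cells washed in ice-cold PBS, lysed, and clarified at 12,000 rpm for 20 min at 4 °C. Protein quantified by BCA, run on SDS-PAGE, transferred to nitrocellulose, and probed for AKT and p-Ser473 AKT.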
For orientation: Immunoblotting shows a protein as a band on a membrane.

A further series concerns MCF7. Briefly: Antiproliferative activity against human MCF7 cells after 48 hrs by MTT assay. In kind it is functional, cell-based. Conditions: MCF7, 48 h. The method in brief: (§3)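 Cells seeded at 3000–5000 per well in DMEM with 10% FBS and preincubated 24 h at 37 °C. Cell numbers were titrated so controls stay in exponential growth, then 48 h drug exposure. MTT added for 4 h, formazan pelleted by centrifugation and dissolved in DMSO, OD read at 490 nm. IC50 calculated from inhibition ratios, mean of three separate experiments in triplicate.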

Series [7] has as its system HCT-116. Briefly: Antiproliferative activity against human HCT116 cells after 48 hrs by MTT assay. The series is classed as functional, cell-based. Conditions: HCT-116, 48 h. The method in brief:
as §3
(In general: Tetrazolium dyes change colour on reduction, which living cells bring about.)

Series [8] in a line: Antiproliferative activity against human U87MG cells after 48 hrs by MTT assay. Conditions: U-87 MG. In kind it is functional, cell-based, U-87MG ATCC. The method in brief: as §3

On to `COc1ncc(-c2ccc3nc(NC(C)=O)nn3c2)cc1NS(=O)(=O)c1ccc(F)cc1`, for which the values for the Activity in the series on Mus musculus [1], in the series with Mus musculus [2] and with Mus musculus [3] were < 90%, “Non-toxic” and “Non-toxic”, respectively. Also, in the series with CCRF S-180 [4], the inhibition in vivo at 5 mg/kg amounted to 75.8%. Besides, the inhibition in vivo at 1 mg/kg in the series with CCRF S-180 [5] worked out at 20%. The inhibition entry in the series with HCT-116 [6] was “Active”. For the same molecule, the IC50 in the series on MCF7 came to 840 nM; with HCT-116 [7], 850 nM; in series [8], 1820 nM.

As to `COc1ncc(-c2ccc3nc(N)nn3c2)cc1NS(=O)(=O)c1ccc(Cl)cc1`, the 50% inhibitory concentration (IC50) was 1820 nM in the series on MCF7, 2500 nM with HCT-116 [7] and 3110 nM in [8].

`CCOCCNc1nc2ccc(-c3cnc(OC)c(NS(=O)(=O)c4ccc(F)cc4)c3)cn2n1`: the concentration for half-maximal inhibition (IC50) with MCF7 was 1350 nM; with HCT-116 [7], 9350 nM; in [8] it was 8150 nM.

`CCOC(=O)CNc1nc2ccc(-c3cnc(OC)c(NS(=O)(=O)c4ccc(F)cc4)c3)cn2n1`: the IC50 with MCF7 is 4410 nM; in the series with HCT-116 [7] it was 4370 nM; in series [8] it was 7940 nM.

On to `CC(=O)Nc1nc2ccc(-c3cnc(Cl)c(NS(=O)(=O)c4ccc(F)cc4)c3)cn2n1`, for which the IC50 in the series on MCF7 was determined as 19800 nM; in the series with HCT-116 [7] it was 9230 nM; in series [8] it was 6950 nM.

`Cn1c(=O)n(-c2ccc(C(C)(C)C#N)cc2)c2c3cc(-c4cnc5ccccc5c4)ccc3ncc21` [DACTOLISIB]: the IC50 in the series with MCF7 was 730 nM; in the series with HCT-116 [7] it was 1160 nM; in series [8] it was 1320 nM.

For the molecule `COc1ncc(-c2ccc3nc(NC(C)=O)nn3c2)cc1NS(=O)(=O)c1ccc(F)cc1F`, the half-inhibitory concentration (IC50) with MCF7 turned out to be 870 nM; in the series with HCT-116 [7] it was 740 nM; in series [8], 2000 nM.

Consider `COc1ncc(-c2ccc3nc(NC(C)=O)nn3c2)cc1NS(=O)(=O)C1CC1`, for which the IC50 came to 1640 nM in the series with MCF7, 2220 nM with HCT-116 [7] and 3730 nM in series [8].

For `COc1ncc(-c2ccc3nc(NCC(N)=O)nn3c2)cc1NS(=O)(=O)c1ccc(F)cc1`, the figures for the 50% inhibitory concentration (IC50) (with MCF7; in the series with HCT-116 [7]; in series [8]) were 8400 nM, 6100 nM and 5800 nM, respectively.

`COc1ncc(-c2ccc3nc(N)nn3c2)cc1NS(=O)(=O)c1ccc(C)cc1`: the half-maximal inhibitory concentration (IC50) stood at 1550 nM in the series with MCF7, 3400 nM with HCT-116 [7] and 2510 nM in [8].

Turning to `COc1ncc(-c2ccn3nc(NC(C)=O)nc3c2)cc1NS(=O)(=O)c1ccc(C)cc1`, the IC50 with MCF7 was 1360 nM; in the series with HCT-116 [7], 1380 nM; in [8], 2030 nM.

`COc1ncc(-c2ccc3nc(NC(=O)C4CC4)nn3c2)cc1NS(=O)(=O)c1ccc(F)cc1`: the half-inhibitory concentration (IC50) in the series on MCF7 was found to be 2590 nM; in the series on HCT-116 [7], 1740 nM; in series [8] it was 4850 nM.

For `CC(=O)Nc1nc2ccc(-c3cnc(Cl)c(NS(=O)(=O)c4ccc(C)cc4)c3)cn2n1`, the values for the IC50 (in the series on MCF7; in the series with HCT-116 [7]; in series [8]) were 3250 nM, 2650 nM and 3760 nM, respectively.

Take `CC(=O)Nc1nc2ccc(-c3cnc(Cl)c(NS(=O)(=O)c4ccc(F)cc4)c3)cc2s1`: the inhibition result in the series with HCT-116 [6] is “Active”. In the series with MCF7, this molecule had an IC50 of 230 nM.

With `COc1ncc(-c2ccn3nc(NC(C)=O)nc3c2)cc1NS(=O)(=O)c1ccc(Cl)cc1`, the 50% inhibitory concentration (IC50) with MCF7 is 1240 nM; in the series on HCT-116 [7], 1330 nM; in [8] it was 2120 nM.

With `COCCNc1nc2ccc(-c3cnc(OC)c(NS(=O)(=O)c4ccc(F)cc4)c3)cn2n1`, the IC50 in the series with MCF7 is 2410 nM; in the series with HCT-116 [7], 4610 nM; in series [8] it was 6390 nM.

`COc1ncc(-c2ccn3nc(N)nc3c2)cc1NS(=O)(=O)c1ccc(F)cc1`: the Activity entry in the series on Mus musculus [3] is “Toxic”. The inhibition entry in the series on HCT-116 [6] was “Active”. The IC50 in the series with MCF7 amounted to 920 nM; with HCT-116 [7], 820 nM; in series [8] it was 1770 nM.

Turning to `COc1ncc(-c2ccc3nc(NC(C)=O)nn3c2)cc1NS(=O)(=O)c1ccc(Cl)cc1`, the IC50 in the series on MCF7 worked out at 2010 nM; in the series on HCT-116 [7], 740 nM; in series [8] it was 2090 nM.

`COc1ncc(-c2ccn3nc(NC(C)=O)nc3c2)cc1NS(=O)(=O)c1ccc(F)cc1`: the concentration for half-maximal inhibition (IC50) in the series on MCF7 is 1730 nM; with HCT-116 [7] it was 1320 nM; in series [8], 2410 nM.

In the case of `COc1ncc(-c2ccc3nc(NCC(=O)O)nn3c2)cc1NS(=O)(=O)c1ccc(F)cc1`, the results for the IC50 (with MCF7; with HCT-116 [7]; in series [8]) were 12600 nM, 8640 nM and 9810 nM, respectively.

Take `CNC(=O)CNc1nc2ccc(-c3cnc(OC)c(NS(=O)(=O)c4ccc(F)cc4)c3)cn2n1`: the IC50 with MCF7 is 2540 nM; in the series with HCT-116 [7] it was 4910 nM; in series [8], 7290 nM.

On to `O=C(Nc1nc2ccc(-c3cnc(Cl)c(NS(=O)(=O)c4ccc(F)cc4)c3)cn2n1)C1CC1`, for which the figures for the half-inhibitory concentration (IC50) (in the series with MCF7; with HCT-116 [7]; in [8]) were > 60000 nM, 9980 nM and 11000 nM, respectively.

On to `COc1ncc(-c2ccc3nc(NC(C)=O)nn3c2)cc1NS(=O)(=O)c1ccc(C)cc1`, for which the half-maximal inhibitory concentration (IC50) in the series on MCF7 is 810 nM; in the series on HCT-116 [7], 600 nM; in [8] it was 1600 nM.

`COc1ncc(-c2ccc3nc(N)nn3c2)cc1NS(=O)(=O)c1ccc(F)cc1`: the half-inhibitory concentration (IC50) came to 1930 nM in the series on MCF7, 2970 nM in the series with HCT-116 [7] and 3950 nM in series [8].
